# Test system: OVCAR-3
# Assay: Growth inhibition of human OVCAR3 cells at 10 uM after 48 hrs by coulter counter analysis
# Assay type: functional
# Details: OVCAR-3, 48 h, read-out: GI
# Summary of the method: (§1)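 Single-dose NCI 60-line panel screen of test compounds. Cells grown in RPMI 1640 with 10% FBS. Compounds dissolved in DMSO, then diluted in phosphate buffer saline (final DMSO below 1%). Wells run in duplicate at 6 × 10⁴ cells/ml. Controls held PBS and DMSO at matching dilutions. Incubation 48 h at 37 °C under humidified 5% CO2. Cells diluted tenfold in saline and counted by Coulter counter. Percent growth inhibition taken from mean-graph of treated-cell growth.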
row,SMILES,inhibition of growth at 10 µM [%]
1,O=C(CN1CCN(c2ccccc2)CC1)Nc1nc(-c2ccccc2)cs1,< 10

# Test system: SW-620
# Assay: Growth inhibition of human SW620 cells at 10 uM after 48 hrs by coulter counter analysis
# Assay type: functional
# Details: SW-620, 48 h, read-out: GI
# Summary of the method: (§2)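 Single-dose screen in the NCI 60 cell line panel. Cells grown in RPMI 1640 with 10% FBS. Compounds dissolved in DMSO and diluted in phosphate buffered saline, final DMSO under 1%. Duplicate wells seeded from culture at 6 × 10⁴ cells/ml. Incubated 48 h at 37 °C, humidified, 5% CO2. Cells diluted tenfold in saline and Coulter-counted. Percent growth inhibition computed against PBS/DMSO controls.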
row,SMILES,inhibition of growth at 10 µM [%]
1,O=C(CN1CCN(c2ccccc2)CC1)Nc1nc(-c2ccccc2)cs1,< 10

# Test system: NCI-H226
# Assay: Growth inhibition of human NCI-H226 cells at 10 uM after 48 hrs by coulter counter analysis
# Assay type: functional
# Details: NCI-H226, 48 h, read-out: GI
# Summary of the method: as §1
row,SMILES,inhibition of growth at 10 µM [%]
1,O=C(CN1CCN(c2ccccc2)CC1)Nc1nc(-c2ccccc2)cs1,19.1

# Test system: IGROV-1
# Assay: Growth inhibition of human IGROV1 cells at 10 uM after 48 hrs by coulter counter analysis
# Assay type: functional
# Details: IGROV-1, 48 h, read-out: GI
# Summary of the method: as §1
row,SMILES,inhibition of growth at 10 µM [%]
1,O=C(CN1CCN(c2ccccc2)CC1)Nc1nc(-c2ccccc2)cs1,26.5

# Test system: HOP-92
# Assay: Growth inhibition of human HOP92 cells at 10 uM after 48 hrs by coulter counter analysis
# Assay type: functional
# Details: HOP-92, 48 h, read-out: GI
# Summary of the method: as §1
row,SMILES,inhibition of growth at 10 µM [%]
1,O=C(CN1CCN(c2ccccc2)CC1)Nc1nc(-c2ccccc2)cs1,25.6

# Test system: NCI-H522
# Assay: Growth inhibition of human NCI-H522 cells at 10 uM after 48 hrs by coulter counter analysis
# Assay type: functional
# Details: NCI-H522, 48 h, read-out: GI
# Summary of the method: as §1
row,SMILES,inhibition of growth at 10 µM [%]
1,O=C(CN1CCN(c2ccccc2)CC1)Nc1nc(-c2ccccc2)cs1,29.7

# Test system: SN12C
# Assay: Growth inhibition of human SN12C cells at 10 uM after 48 hrs by coulter counter analysis
# Assay type: functional
# Details: read-out: GI
# Summary of the method: as §1
row,SMILES,inhibition of growth at 10 µM [%]
1,O=C(CN1CCN(c2ccccc2)CC1)Nc1nc(-c2ccccc2)cs1,17.3

# Test system: SF-268
# Assay: Growth inhibition of human SF268 cells at 10 uM after 48 hrs by coulter counter analysis
# Assay type: functional
# Details: SF-268, 48 h, read-out: GI
# Summary of the method: as §1
row,SMILES,inhibition of growth at 10 µM [%]
1,O=C(CN1CCN(c2ccccc2)CC1)Nc1nc(-c2ccccc2)cs1,< 10

# Test system: OVCAR-8
# Assay: Growth inhibition of human OVCAR8 cells at 10 uM after 48 hrs by coulter counter analysis
# Assay type: functional
# Details: OVCAR-8, 48 h, read-out: GI
# Summary of the method: as §1
row,SMILES,inhibition of growth at 10 µM [%]
1,O=C(CN1CCN(c2ccccc2)CC1)Nc1nc(-c2ccccc2)cs1,< 10

# Test system: LOX IMVI
# Assay: Growth inhibition of human LOXIMVI cells at 10 uM after 48 hrs by coulter counter analysis
# Assay type: functional
# Details: read-out: GI
# Summary of the method: as §1
row,SMILES,inhibition of growth at 10 µM [%]
1,O=C(CN1CCN(c2ccccc2)CC1)Nc1nc(-c2ccccc2)cs1,11.5

# Test system: Malme-3M
# Assay: Growth inhibition of human MALME-3M cells at 10 uM after 48 hrs by coulter counter analysis
# Assay type: functional
# Details: read-out: GI
# Summary of the method: as §1
row,SMILES,inhibition of growth at 10 µM [%]
1,O=C(CN1CCN(c2ccccc2)CC1)Nc1nc(-c2ccccc2)cs1,23.4

# Test system: MCF7
# Assay: Growth inhibition of human MCF7 cells at 10 uM after 48 hrs by coulter counter analysis
# Assay type: functional
# Details: MCF7, 48 h, read-out: GI
# Summary of the method: as §1
row,SMILES,inhibition of growth at 10 µM [%]
1,O=C(CN1CCN(c2ccccc2)CC1)Nc1nc(-c2ccccc2)cs1,19.3

# Test system: M14
# Assay: Growth inhibition of human M14 cells at 10 uM after 48 hrs by coulter counter analysis
# Assay type: functional
# Details: M14, 48 h, read-out: GI
# Summary of the method: as §1
row,SMILES,inhibition of growth at 10 µM [%]
1,O=C(CN1CCN(c2ccccc2)CC1)Nc1nc(-c2ccccc2)cs1,13.6

# Test system: UO-31
# Assay: Growth inhibition of human UO31 cells at 10 uM after 48 hrs by coulter counter analysis
# Assay type: functional
# Details: UO-31, 48 h, read-out: GI
# Summary of the method: as §2
row,SMILES,inhibition of growth at 10 µM [%]
1,O=C(CN1CCN(c2ccccc2)CC1)Nc1nc(-c2ccccc2)cs1,51.4

# Test system: SK-MEL-5
# Assay: Growth inhibition of human SK-MEL-5 cells at 10 uM after 48 hrs by coulter counter analysis
# Assay type: functional
# Details: SK-MEL-5, 48 h, read-out: GI
# Summary of the method: as §1
row,SMILES,inhibition of growth at 10 µM [%]
1,O=C(CN1CCN(c2ccccc2)CC1)Nc1nc(-c2ccccc2)cs1,31.9

# Test system: MDA-MB-468
# Assay: Growth inhibition of human MDA-MB-468 cells at 10 uM after 48 hrs by coulter counter analysis
# Assay type: functional
# Details: MDA-MB-468, 48 h, read-out: GI
# Summary of the method: as §1
row,SMILES,inhibition of growth at 10 µM [%]
1,O=C(CN1CCN(c2ccccc2)CC1)Nc1nc(-c2ccccc2)cs1,30.4

# Test system: not listed separately
# Assay: Growth inhibition of human Hs 578T cells at 10 uM after 48 hrs by coulter counter analysis
# Assay type: functional
# Details: read-out: GI
# Summary of the method: as §1
row,SMILES,inhibition of growth at 10 µM [%]
1,O=C(CN1CCN(c2ccccc2)CC1)Nc1nc(-c2ccccc2)cs1,< 10

# Test system: COLO 205
# Assay: Growth inhibition of human COLO205 cells at 10 uM after 48 hrs by coulter counter analysis
# Assay type: functional
# Details: COLO 205, 48 h, read-out: GI
# Summary of the method: as §1
row,SMILES,inhibition of growth at 10 µM [%]
1,O=C(CN1CCN(c2ccccc2)CC1)Nc1nc(-c2ccccc2)cs1,12.4

# Reference: ChEMBL document CHEMBL2040727, “Substituted thiazoles VI. Synthesis and antitumor activity of new 2-acetamido- and 2 or 3-propanamido-thiazole analogs” (2012)
